Assay outcomes from PubChem BioAssay.
Only some compounds are listed: those with a hit (about 4.3% of all), similar ones and a draw of the others.
CAL PDZ FP-1: CAL PDZ peptide-binding inhibitors, primary screen, biochemical, fluorescence polarization, Cer-tagged CAL PDZ, HTS; inhibition, % at 20 µM; purified CAL PDZ, TMR-peptide fluorescence polarization, 1 h; AID 504414, 2011; 0.02% of 330,000 active;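 active means highest replicate inhibition of at least 40%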;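 further: plate controls were DMSO neutral control wells for no effect and unlabeled competitor peptide control wells for full effect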
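Material: tagged CAL PDZ protein CerCALP, purified; buffer or medium: sodium phosphate/NaCl buffer pH 7.4 with TCEP, IgG, Thesit; also added: fluorescent TMR peptide probe; schedule: 1 h incubation at room temperature before polarization reading; technique: fluorescence polarization from S- and P-plane intensities, G-factor corrected; control set: unlabelled peptide and DMSO controls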
CAL PDZ FP-2: untagged CAL PDZ binding inhibitors, primary screen, biochemical, fluorescence polarization, HTS; AID 602252, 2012; purified CAL PDZ, TMR-peptide fluorescence polarization, 1 h; inhibition, % at 24.9 µM; 0.92% of 300,000 active; Golgi-associated PDZ and coiled-coil motif-containing protein (Homo sapiens), Q9HD26;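 active means mean inhibition of at least 30% with at least half of replicates also reaching 30%; inconclusive means no clear call, values can overlap the other calls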;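 further: 0% = DMSO neutral control and 100% = excess unlabeled competitor peptide PRC23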
Rtt109 HAT inh: inhibitors of C. albicans Rtt109/Vps75 HAT, primary screen, biochemical, ThioGlo CoA-SH fluorescence, plate reader. Histone acetyltransferase RTT109 (Candida albicans (strain SC5314 / ATCC MYA-2876)), …. purified Rtt109/Vps75, 4 h. inhibition, % at 34.9 µM. 0.16% of 330,000 active;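 active means inhibition of at least 50% in every replicate; inconclusive means best replicate reaches 50% inhibition but some replicates fall short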
Target sequence (Q5AAJ8 whole entry, looked up): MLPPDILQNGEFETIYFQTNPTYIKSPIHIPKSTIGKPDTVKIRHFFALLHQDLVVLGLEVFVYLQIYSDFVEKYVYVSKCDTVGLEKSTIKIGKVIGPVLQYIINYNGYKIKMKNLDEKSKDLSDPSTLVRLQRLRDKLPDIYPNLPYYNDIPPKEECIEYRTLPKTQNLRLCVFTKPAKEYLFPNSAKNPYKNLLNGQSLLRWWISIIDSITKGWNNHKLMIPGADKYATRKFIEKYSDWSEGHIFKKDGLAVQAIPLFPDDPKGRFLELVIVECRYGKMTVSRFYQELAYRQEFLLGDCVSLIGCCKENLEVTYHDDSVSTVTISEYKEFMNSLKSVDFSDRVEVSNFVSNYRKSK
ALR H2O2 inh: inhibitors of human ALR sulfhydryl oxidase, primary screen, biochemical, H2O2 detection, HRP-luminol luminescence, single point; FAD-linked sulfhydryl oxidase ALR (Homo sapiens), P55789; purified ALR, DTT oxidation; inhibition, % (test concentration not listed); 3.8% of 290,000 active; AID 485317, 2010;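 active means mean replicate inhibition above about 79%, with every replicate also reaching it, limit read from the data; inconclusive means only one of the two criteria met; inactive means mean below limit and not every replicate reaching it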
Target sequence (P55789 whole entry, looked up): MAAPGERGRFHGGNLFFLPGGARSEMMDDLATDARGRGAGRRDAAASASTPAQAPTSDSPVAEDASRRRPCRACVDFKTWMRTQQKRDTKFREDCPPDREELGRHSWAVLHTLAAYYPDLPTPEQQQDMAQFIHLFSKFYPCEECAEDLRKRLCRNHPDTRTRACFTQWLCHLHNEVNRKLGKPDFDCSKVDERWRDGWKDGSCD
DYRK1A inh: rat Dyrk1A kinase inhibitors, primary screen, biochemical, single point, plate reader | Dual specificity tyrosine-phosphorylation-regulated kinase 1A (Rattus norvegicus), Q63470 | ADP-Glo luminescence, NFATc1 peptide | inhibition, % at 12.5 µM | 0.43% of 310,000 active | AID 504441, 2011; in the data active means inhibition above about 50%;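 further: plate controls were vehicle with enzyme for no effect and no enzyme for full effect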
* = called active by the depositor; ? = inconclusive; . = not tested or not shown.

SMILES | CAL PDZ FP-1 | CAL PDZ FP-2 | Rtt109 HAT inh | ALR H2O2 inh | DYRK1A inh
N#Cc1c(-c2ccccc2)nc(SCC(=O)NC2CCCCC2)[nH]c1=O | -1 | . | 3 | 55 | -6
CCCC[C@@H]1CNCCN1CCCc1cc(OC)c(OC)c(OC)c1 | 1 | -3 | 0 | 10 | 1
Cc1ccsc1-c1nc(CSCC(=O)N2CCN(c3ccccc3)CC2)c(C)o1 | 0 | -3 | 5 | 89* | 3
Cc1ccc(NC(=O)CNC(=O)c2ccc(OC(F)F)cc2)cc1S(=O)(=O)N1CCCCCC1 | -1 | -5 | 3 | . | -3
COc1cc([N+](=O)[O-])ccc1NC(=O)Cn1ccsc1=N | -1 | . | -6 | 16 | 13
Oc1c(Br)cc(Br)cc1CNn1cnnc1 | -2 | -2 | -1 | 99* | 2
N=C1S/C(=C\c2cn[nH]c2-c2ccc(F)cc2)C(=O)N1c1ccccc1F | -1 | 0 | 5 | -5 | 25
COc1ccnc(Oc2ccccc2)c1C(=O)N/C=N/OCc1ccccc1F | . | -8 | 6 | 0 | -1
Cc1cccc(-c2n[nH]c(=S)n2C)c1 | -1 | 4 | -6 | 5 | 1
COC(=O)N/N=C/c1sc(N2CCCCC2)nc1-c1cccs1 | 23 | -13 | -2 | 98* | 0
NC(=O)/C(=C\c1ccncc1)c1cccc2ccccc12 | -1 | 74* | -4 | -25 | -1
CC(CN1c2ccccc2Sc2ccccc21)N(C)C (stereo not drawn) | 0 | -4 | 6 | 99* | 10
S=c1[nH]nc(CNc2ccc(Cl)cc2)n1Cc1ccccc1 | 0 | -2 | 0 | 99* | -4
O=C(CN1CCCCC1)N1c2ccccc2CCc2ccccc21 | -1 | -1 | -6 | 13 | -3
N#CCCN(C(=O)COC(=O)COc1ccccc1Cc1ccccc1)c1ccccc1 | 0 | 44* | 0 | . | .
O=C(Cc1ncc(C(F)(F)F)cc1Cl)NNc1cccc(F)n1 | 0 | 5 | -10 | . | 2
O=C1CCC(=O)N1c1ccc(CSc2nc3ccccc3[nH]2)cc1 | 0 | -5 | 2 | 99* | -3
Cc1ccc(NC(=O)CSCC#N)cc1Cl | -3 | -1 | -7 | 99* | 2
COc1ccc(-c2cn[nH]c2-c2ccc(OCc3ccccc3)cc2O)cc1 | -1 | 2 | 2 | 2 | 0
O=C(O)c1cccc(Cn2c(Cl)c(/C=N/NC(=O)c3ccccc3)sc2=O)c1 | -2 | -2 | 8 | 70 | -28
CCN(C(=O)CCCC(=O)N(CC)c1ccccc1)c1ccccc1 | -1 | 63* | -11 | -21 | 0
Cc1ccc(NC2CCCN(C(=O)c3cc(C(C)C)[nH]n3)C2)cc1C (stereo not drawn) | 1 | -5 | 3 | 99* | -3
N#Cc1cccc2c1-c1ccccc1/C2=N/NC(N)=S | 0 | 56* | . | . | 27
CN(C)CCCN1c2ccccc2Sc2ccc(C(F)(F)F)cc21 | 0 | -2 | 9 | 98* | 2
CC(=O)N1c2ccc(S(=O)(=O)N3CCCCC3)cc2CC1C(=O)NCc1ccc(N(C)C)cc1 (stereo not drawn) | -2 | 4 | 6 | 34 | -2
SMILES | CAL PDZ FP-1 | CAL PDZ FP-2 | Rtt109 HAT inh | ALR H2O2 inh | DYRK1A inh
CN(CC(=O)Nc1ccccc1N1CCOCC1)S(=O)(=O)c1ccc(Cl)cc1 | . | -5 | -9 | -3 | 0
CC(C)c1ccccc1NC(=S)NCCCn1ccnc1 | -4 | -2 | -4 | 87* | 5
C[C@H](O)[C@@H]1C(=O)N2CCc3ccc(N4CCOCC4)cc3[C@@H]2C[C@@H]1N(C)C(=O)Nc1ccccc1 | -2 | 0 | -4 | . | .
O=C1C(=O)N(C/C=C/c2ccccc2)c2ccccc21 | -1 | -3 | -1 | 6 | 5
COc1ccc(-n2c(O)c(/C=N/NS(=O)(=O)c3ccc(C)c([N+](=O)[O-])c3)c3ccccc3c2=O)cc1OC | -8 | -5 | 3 | 97* | 4
COc1ccc(C(=O)N2CCC(N3CCN(c4ccccc4)CC3)CC2)cc1OC | 0 | 1 | -4 | 59 | .
O=C1C2C3C=CC(C3)C2C(=O)N1CCN1CCN(Cc2ccc([N+](=O)[O-])cc2)CC1 (stereo not drawn) | -1 | -3 | -13 | -2 | -6
CCOC(=O)c1cc(C#N)c(SCC(=O)OC)[nH]c1=O | -2 | -4 | 1 | 99* | 1
O=C(NNC(=S)Nc1ccccc1Cl)c1ccccc1Cl | -3 | -2 | -3 | 90* | 9
CSc1cccc(NS(=O)(=O)c2cc(Br)cnc2N)c1 | -2 | -12 | 0 | 2 | -2
O=S(=O)(Nc1ccc(Br)cn1)c1ccc2ccccc2c1 | -2 | -4 | -8 | 6 | 11
C=CCc1ccc(OCCn2nnc3ccccc32)c(OC)c1 | -3 | 95* | 2 | -3 | 9
C[C@@H]1CCCCCCCCC(=O)OCCN(C(=O)OC(C)(C)C)[C@H](C)CCCCCCCCC(=O)OCCN(C(=O)OC(C)(C)C)[C@H](C)CCCCCCCCC(=O)OCCN(C(=O)OC(C)(C)C)[C@H](C)CCCCCCCCC(=O)OCCN1C(=O)OC(C)(C)C | 1 | -1 | -25 | -2 | -3
O=C(c1cc([N+](=O)[O-])ccc1N1CCOCC1)N1CCN(S(=O)(=O)c2cc(Cl)ccc2Cl)CC1 | -2 | 4 | 0 | . | 10
Cc1cccc(N(C)S(=O)(=O)c2c(C)noc2C)c1 | -3 | -4 | 0 | 3 | -1
COC(=O)c1ccc(OC(=O)c2cccnc2SC)cc1 | 0 | . | -4 | . | -2
COc1ccc(-n2c(=O)c3c4c(sc3n3c(=S)[nH]nc23)COC(C(C)C)C4)cc1 (stereo not drawn) | . | . | . | 97* | .
Cc1ccc(NC2CCCN(C(=O)c3cccc(-c4ncc[nH]4)c3)C2)cc1C (stereo not drawn) | -5 | -4 | 2 | 97* | .
CC(C)(C)NS(=O)(=O)c1ccc(NC(=O)Cc2ccccc2[N+](=O)[O-])cc1 | 1 | -6 | . | -11 | 1
O=C(Nc1nc(-c2nc3ccccc3s2)cs1)c1ccc(S(=O)(=O)N2CCOCC2)cc1 | -3 | -2 | 62* | -5 | .
CC(C)c1ccc(/C=C2\SC(=O)N(CC(=O)NCCCn3ccnc3)C2=O)cc1 | -5 | -4 | 21 | 99* | -6
Cc1ccc(C)c(NC(=O)CN2C(=O)c3ccccc3C2=O)c1 | . | . | . | 2 | .
CCn1c(-c2ccccn2)nc2cc(S(=O)(=O)N(C)C)ccc21 | 0 | -2 | 1 | 99* | -7
Cc1c(Cl)cccc1NS(=O)(=O)c1ccccc1 | -1 | . | 1 | . | .
Cn1cc(CCC(=O)N2CCCC(Nc3ccc(F)cc3)C2)cn1 (stereo not drawn) | -1 | . | -4 | ? | 3
CCc1cc2c(=O)oc(-c3ccc(F)cc3)nc2s1 | -1 | -6 | 0 | 27 | .
Cc1ccc2sc(NC(=O)C3CC3)nc2c1C | -4 | -2 | 3 | -3 | 3
